Results: publication PMC6404779 (Nature medicine, 2018)

Columns and labels:
[1] = tested on: second site of RAF dimers; details: read-out: IC50 of binding to the second site of RAF dimers; cited from earlier work
first site of RAF dimers = details: cited from earlier work
BRAF V600E monomer = details: cited from earlier work
[2] = tested on: RAF-null MEFs expressing ARAF; assay: ERK signaling in RAF-null MEFs expressing one RAF isoform; type: cell-based, Mouse; details: 1hr
Procedure, shortened: (§1)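 RAF-less MEFs came from Araflox/lox;Braflox/lox;Craflox/lox;RERT ert/ert MEFs. Doxycycline-inducible wild-type ARAF, BRAF or CRAF was transduced retrovirally without 4-OHT and selected with puromycin/hygromycin. Cells were then infected with Adeno-Cre (MOI 100) and cultured in 1 uM 4-OHT plus 50 ng/ml doxycycline. GFP-positive cells were sorted after 2 weeks. Loss of endogenous RAF and induced expression were confirmed by genomic PCR and Western blot.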

BRAF G466V PDX tumors = assay: Colorectal cancer PDX model; type: in vivo, NSG mice; details: Cetuximab 50 mg/kg IP twice weekly, vemurafenib 75 mg/kg BID, PLX8394 50 mg/kg BID
[3] = tested on: RAF-null MEFs expressing BRAF; assay: ERK signaling in RAF-null MEFs expressing one RAF isoform; type: cell-based, Mouse; details: 1hr
Procedure, shortened: as §1

[4] = tested on: A375 cells with overexpression of BRAF V600E; assay: A375 xenograft with doxycycline-induced BRAF V600E overexpression; type: in vivo, nude mice; details: vemurafenib 75mg/kg BID, PLX8394 50mg/kg BID
Procedure, shortened: (§2)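 A375 cells carrying a retroviral tet-regulated BRAF V600E or NRAS Q61K construct (kept in 50 ug/ml hygromycin and 0.2 ug/ml puromycin). 5 million cells were injected s.c. into nude mice fed doxycycline food. At 100 mm3, mice stayed on doxycycline food and received vehicle, reference RAF inhibitor 75 mg/kg BID or test compound 50 mg/kg BID. Tumour size was tracked (n=5; mean±s.d.; two-tailed unpaired t-test).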

[5] = tested on: BRAF K601E CRC PDX tumors; assay: Colorectal cancer PDX model; type: in vivo, NSG mice; details: vemurafenib 75mg/kg BID, PLX8394 50mg/kg BID
[6] = tested on: RAF-null MEFs expressing CRAF; assay: ERK signaling in RAF-null MEFs expressing one RAF isoform; type: cell-based, Mouse; details: 1hr
Procedure, shortened: as §1

[7] = tested on: A375 cells with NRAS Q61K expression; assay: A375 xenograft with doxycycline-induced NRAS Q61K; type: in vivo, nude mice; details: vemurafenib 75mg/kg BID, PLX8394 50mg/kg BID
Procedure, shortened: as §2

SMILES	IC50 [1]	time the drug remains bound to the other site after washout (first site of RAF dimers; cells pretreated 1 hour, washed out)	IC50 (first site of RAF dimers; read-out: IC50 of binding to first site of RAF dimers)	off-rate from BRAF V600E monomers (BRAF V600E monomer)	IC50 (BRAF V600E monomer; read-out: IC50 of binding to the BRAF V600E monomer)	effect on ERK signaling, cells expressing only ARAF [2]	response of ERK signaling and tumor growth (BRAF G466V PDX tumors)	effect on ERK signaling, cells expressing only BRAF [3]	response of ERK signaling and tumor growth, BRAF V600E amplified [4]	tumor growth response, single RAF inhibitor [5]	effect on ERK signaling, cells expressing only CRAF [6]	response of ERK signaling and tumor growth, mutant NRAS [7]
COC(=O)N[C@@H](C)CNc1nccc(-c2cn(C(C)C)nc2-c2cc(Cl)cc(NS(C)(=O)=O)c2F)n1 [encorafenib]	287 nM	up to 24 hours	14 nM	> 24 h	14 nM							
CCCS(=O)(=O)Nc1ccc(F)c(C(=O)c2c[nH]c3ncc(-c4ccc(Cl)cc4)cc23)c1F [vemurafenib, reference compound]						activated ERK signaling	insensitive	activated ERK signaling	resistance	insensitive	activated ERK signaling	resistance
